Calls of active or inactive are those of the source. The calls are words filed in the database; no cut-off is given here.
How the values were obtained:
[1] = molecular target: T1, G-protein coupled receptor (Canis lupus familiaris) (UniProt Q2A652); assay: Antagonist activity at dog CRTH2 receptor assessed as inhibition of calcium flux by cell-based FLIPR assay; type: functional
T1 sequence (whole entry): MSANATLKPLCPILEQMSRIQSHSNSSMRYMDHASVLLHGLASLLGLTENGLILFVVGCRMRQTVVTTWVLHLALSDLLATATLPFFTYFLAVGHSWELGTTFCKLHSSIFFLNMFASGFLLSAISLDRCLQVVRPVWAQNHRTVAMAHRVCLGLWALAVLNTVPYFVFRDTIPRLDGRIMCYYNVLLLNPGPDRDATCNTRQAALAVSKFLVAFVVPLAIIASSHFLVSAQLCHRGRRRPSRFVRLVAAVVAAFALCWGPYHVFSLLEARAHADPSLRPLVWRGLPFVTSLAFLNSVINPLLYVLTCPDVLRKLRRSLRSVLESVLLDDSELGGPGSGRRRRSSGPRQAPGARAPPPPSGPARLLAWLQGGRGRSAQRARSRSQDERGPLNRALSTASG

[2] = molecular target: T2, Prostaglandin D2 receptor 2 (Mus musculus) (UniProt Q9Z2J6); assay: Antagonist activity at mouse CRTH2 receptor assessed as inhibition of calcium flux by cell-based FLIPR assay; type: functional
T2 sequence (whole entry): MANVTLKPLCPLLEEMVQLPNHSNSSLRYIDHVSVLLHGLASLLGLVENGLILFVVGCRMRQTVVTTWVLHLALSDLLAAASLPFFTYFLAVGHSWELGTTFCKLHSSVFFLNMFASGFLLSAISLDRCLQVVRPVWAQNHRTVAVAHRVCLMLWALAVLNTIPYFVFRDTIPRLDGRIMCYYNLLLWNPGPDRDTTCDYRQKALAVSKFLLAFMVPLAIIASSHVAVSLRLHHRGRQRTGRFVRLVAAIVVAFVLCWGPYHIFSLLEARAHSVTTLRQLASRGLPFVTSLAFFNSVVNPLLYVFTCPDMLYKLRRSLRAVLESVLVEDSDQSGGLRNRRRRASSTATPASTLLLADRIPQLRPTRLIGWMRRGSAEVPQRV

[3] = molecular target: T3, Prostaglandin E2 receptor EP3 subtype (Homo sapiens, UniProt P43115); assay: Antagonist activity at human prostanoid EP3 receptor expressed in HEK293 cells assessed as inhibition of PGE2-induced calcium flux after 60 mins by FLIPR assay; type: functional, cell-based
T3 sequence (P43115 whole entry): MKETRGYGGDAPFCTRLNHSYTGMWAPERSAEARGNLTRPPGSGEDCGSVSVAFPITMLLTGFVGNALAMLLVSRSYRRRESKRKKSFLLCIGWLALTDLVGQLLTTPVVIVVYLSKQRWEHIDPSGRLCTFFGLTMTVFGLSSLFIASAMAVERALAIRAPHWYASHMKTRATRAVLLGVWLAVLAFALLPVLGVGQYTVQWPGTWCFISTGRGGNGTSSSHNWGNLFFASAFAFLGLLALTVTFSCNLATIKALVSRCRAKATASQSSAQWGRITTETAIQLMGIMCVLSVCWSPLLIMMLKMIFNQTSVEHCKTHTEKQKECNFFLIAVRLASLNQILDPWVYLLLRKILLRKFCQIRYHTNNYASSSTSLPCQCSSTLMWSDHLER

Homo sapiens = species: Homo sapiens; assay: Selectivity factor, ratio of IC50 for recombinant human prostanoid DP1 receptor to IC50 for recombinant human CRTH2 receptor
Summary of the method: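 hDP₁ IC₅₀ came from competitive [³H]PGD₂ binding on CHO cells stably overexpressing recombinant hDP₁. hCRTh2 IC₅₀ came from [³H]PGD₂ (2.5 nM) displacement on membranes of HEK-293 cells stably expressing hCRTh2, incubated 90 min at room temperature, filtered and counted. f_Sel = IC₅₀(hDP₁)/IC₅₀(hCRTh2).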

[4] = molecular target: T4, Prostaglandin D2 receptor 2 (Homo sapiens, UniProt Q9Y5Y4); assay: Antagonist activity at human CRTH2 receptor expressed in HEK293 cells assessed as inhibition of PGD2-induced calcium flux after 5 mins by FLIPR assay; type: functional, cell-based
T4 sequence (Q9Y5Y4 whole entry): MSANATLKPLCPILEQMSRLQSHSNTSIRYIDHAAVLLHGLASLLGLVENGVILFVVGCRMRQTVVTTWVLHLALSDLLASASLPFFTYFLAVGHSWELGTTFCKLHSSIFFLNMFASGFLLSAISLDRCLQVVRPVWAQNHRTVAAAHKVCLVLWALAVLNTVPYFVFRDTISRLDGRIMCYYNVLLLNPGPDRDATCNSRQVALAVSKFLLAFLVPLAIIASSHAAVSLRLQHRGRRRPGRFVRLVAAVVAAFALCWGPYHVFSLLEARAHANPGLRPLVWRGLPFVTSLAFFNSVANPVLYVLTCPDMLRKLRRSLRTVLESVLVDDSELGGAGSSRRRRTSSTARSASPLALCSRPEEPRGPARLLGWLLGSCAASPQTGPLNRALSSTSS
Summary of the method: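 HEK-293 cells stably expressing hCRTh2 were loaded with 4 μM Fluo-4 AM for 40 min at 37 °C in HBSS/20 mM HEPES pH 7.2. Compound was added 5 min before 50 nM PGD2 (final) in buffer with 0.05% BSA. Peak fluorescence was normalised to no-antagonist control after baseline subtraction; IC50 from four-parameter fit.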

Thromboxane A2 receptor = molecular target: T5, Thromboxane A2 receptor (Homo sapiens, UniProt P21731); assay: Antagonist activity at human prostanoid TP2 receptor expressed in HEK293 cells assessed as inhibition of calcium flux after 30 to 40 mins by FLIPR assay; type: functional, cell-based
T5 sequence (P21731 whole entry): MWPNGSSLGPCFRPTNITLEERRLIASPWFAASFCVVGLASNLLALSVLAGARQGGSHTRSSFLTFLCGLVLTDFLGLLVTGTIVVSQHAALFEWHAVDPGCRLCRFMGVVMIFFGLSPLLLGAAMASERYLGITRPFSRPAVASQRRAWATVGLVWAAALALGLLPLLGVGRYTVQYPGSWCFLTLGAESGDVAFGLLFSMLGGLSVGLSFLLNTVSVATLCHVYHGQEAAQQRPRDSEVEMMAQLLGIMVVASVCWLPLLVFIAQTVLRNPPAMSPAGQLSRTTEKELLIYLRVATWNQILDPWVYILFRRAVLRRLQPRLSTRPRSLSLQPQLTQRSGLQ

[5] = molecular target: T6, Prostaglandin E2 receptor EP4 subtype (Homo sapiens, UniProt P35408); assay: Displacement of [3H]PGE2 from recombinant human prostanoid EP4 receptor expressed in HEK293 cell membranes after 90 mins by scintillation counting analysis
T6 sequence (P35408 whole entry): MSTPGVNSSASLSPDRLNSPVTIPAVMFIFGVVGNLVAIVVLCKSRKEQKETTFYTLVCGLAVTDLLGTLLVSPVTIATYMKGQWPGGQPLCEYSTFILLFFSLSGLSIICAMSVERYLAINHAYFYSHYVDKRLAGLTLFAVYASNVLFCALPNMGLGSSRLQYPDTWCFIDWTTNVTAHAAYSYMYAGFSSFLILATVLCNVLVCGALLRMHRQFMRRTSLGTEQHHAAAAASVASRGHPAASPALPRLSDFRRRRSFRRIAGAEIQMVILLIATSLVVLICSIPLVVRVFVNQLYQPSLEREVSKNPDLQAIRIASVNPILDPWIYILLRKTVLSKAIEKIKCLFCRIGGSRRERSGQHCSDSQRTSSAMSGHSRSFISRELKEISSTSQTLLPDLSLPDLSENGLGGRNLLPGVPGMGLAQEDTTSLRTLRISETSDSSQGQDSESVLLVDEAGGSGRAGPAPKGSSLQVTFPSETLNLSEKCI

[6] = molecular target: T4, Prostaglandin D2 receptor 2; assay: Displacement of [3H]PGD2 from recombinant human CRTH2 receptor expressed in HEK293 cell membranes after 90 mins by scintillation counting analysis in presence of human serum albumin
Summary of the method: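 Same hCRTH2 HEK293 membrane [3H]PGD2 (2.5 nM) displacement, 90 min at room temperature, with 0.5% human serum albumin added to the assay buffer; scintillation counting.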

[7] = molecular target: T6, Prostaglandin E2 receptor EP4 subtype; assay: Inhibition of beta-arrestin binding to recombinant human prostanoid EP4 receptor expressed in HEK293 cell membranes by beta-lactamase complementation assay

With `O=C(O)Cn1c2c(c3ccccc31)CN(C(=O)c1ccccc1)CC2` the inhibition [1] was “Active”, the inhibition [2] was “Active” and the IC50 [3] was over 25 µM. The Ratio IC50 (Homo sapiens) was over 580.
`O=C(O)Cn1c2c(c3ccccc31)CN(C(=O)C1CCCCC1)CC2` was tested, and the IC50 [4] was 0.2 µM, the IC50 (Thromboxane A2 receptor) was over 25 µM and the IC50 [5] was over 10 µM. The inhibition [1] was “Active”, the inhibition [2] was “Active” and the IC50 [3] was over 25 µM.
In the case of `O=C(O)Cn1c2c(c3cc(F)ccc31)CN(C(=O)c1cccs1)CC2`, the IC50 [4] is reported as 0.04 µM, the IC50 (Thromboxane A2 receptor) is reported as over 25 µM and the IC50 [5] is reported as over 10 µM. The inhibition [1] was “Active”, the inhibition [2] was “Active” and the IC50 [3] was over 25 µM. For the same molecule, the IC50 [6] was 0.012 µM, the IC50 [7] was over 10 µM and the Ratio IC50 (Homo sapiens) was over 2500.
`CCc1ccc(-c2ccc(C(=O)N3CCc4c(c5ccccc5n4CC(=O)O)C3)cc2)cc1` was tested, and the IC50 [4] was 0.19 µM, the IC50 (Thromboxane A2 receptor) was over 25 µM and the IC50 [5] was over 10 µM. The inhibition [1] was “Active”, the inhibition [2] was “Active” and the IC50 [3] was over 25 µM. It also gave an IC50 [7] of over 10 µM and a Ratio IC50 (Homo sapiens) of 195.
For `O=C(O)Cn1c2c(c3cc(F)ccc31)CN(C(=O)c1cccc3ccccc13)CC2` [SETIPIPRANT], the IC50 [4] was 0.03 µM, the IC50 (Thromboxane A2 receptor) was over 25 µM and the IC50 [5] was over 10 µM. For the same molecule, the inhibition [1] was “inactive”, the IC50 [3] was over 25 µM and the IC50 [6] was 0.34 µM. The IC50 [7] was over 10 µM and the Ratio IC50 (Homo sapiens) was 215.
For `COc1ccc2c(c1)c1c(n2CC(=O)O)CCN(C(=O)c2ccccc2)C1`, the IC50 (Thromboxane A2 receptor) was over 25 µM, the IC50 [5] was over 10 µM and the inhibition [1] was “Active”. For the same molecule, the inhibition [2] was “Active” and the IC50 [3] was over 25 µM.
`O=C(O)Cn1c2c(c3ccccc31)CN(C(=O)c1cccc(Cl)c1)CC2` gave an IC50 [4] of 0.07 µM, an IC50 (Thromboxane A2 receptor) of over 25 µM and an IC50 [5] of over 10 µM. The inhibition [1] was “Active”, the inhibition [2] was “Active” and the IC50 [3] was over 25 µM. The IC50 [6] was 0.03 µM, the IC50 [7] was over 10 µM and the Ratio IC50 (Homo sapiens) was over 1000.
Work on `O=C(O)Cn1c2c(c3ccccc31)CN(C(=O)c1cccc3ccccc13)CC2` yielded an IC50 [4] of 0.03 µM, an IC50 (Thromboxane A2 receptor) of over 25 µM and an IC50 [5] of over 10 µM. For the same molecule, the inhibition [1] was “inactive”, the IC50 [3] was over 25 µM and the IC50 [6] was 0.42 µM. It also gave an IC50 [7] of over 10 µM and a Ratio IC50 (Homo sapiens) of 87.
`CCc1ccc(-c2ccc(C(=O)N3CCc4c(c5cccc(Cl)c5n4CC(=O)O)C3)cc2)cc1` showed an IC50 [4] of 2.6 µM, an IC50 (Thromboxane A2 receptor) of over 25 µM and an IC50 [5] of over 10 µM. The inhibition [1] was “Active”, the inhibition [2] was “Active” and the IC50 [3] was over 25 µM. The IC50 [6] was 0.09 µM, the IC50 [7] was over 10 µM and the Ratio IC50 (Homo sapiens) was 5.2.
`O=C(O)Cn1c2c(c3cc(F)ccc31)CN(C(=O)Cc1cccc3ccccc13)CC2` was tested, and the IC50 [4] was 0.07 µM, the IC50 (Thromboxane A2 receptor) was over 25 µM and the IC50 [5] was over 10 µM. The inhibition [1] was “Active”, the inhibition [2] was “Active” and the IC50 [3] was over 25 µM. For the same molecule, the IC50 [6] was 0.18 µM, the IC50 [7] was over 10 µM and the Ratio IC50 (Homo sapiens) was over 2500.
`O=C(O)Cn1c2c(c3cc(F)ccc31)CN(C(=O)CCc1cccc3ccccc13)CC2` was tested, and the IC50 [4] was 0.065 µM, the IC50 (Thromboxane A2 receptor) was over 25 µM and the IC50 [5] was over 10 µM. For the same molecule, the inhibition [1] was “Active”, the inhibition [2] was “Active” and the IC50 [3] was over 25 µM. The IC50 [6] was 0.03 µM, the IC50 [7] was over 10 µM and the Ratio IC50 (Homo sapiens) was over 1000.
With `O=C(O)Cn1c2c(c3cc(Cl)ccc31)CN(C(=O)c1cccc3ccccc13)CC2` the IC50 [4] was 0.03 µM, the IC50 (Thromboxane A2 receptor) was over 25 µM and the IC50 [5] was over 10 µM. For the same molecule, the inhibition [1] was “Active”, the inhibition [2] was “Active” and the IC50 [3] was over 25 µM. The IC50 [6] was 0.065 µM, the IC50 [7] was over 10 µM and the Ratio IC50 (Homo sapiens) was 230.
With `CC(C)c1ccc2c(c1)c1c(n2CC(=O)O)CCN(C(=O)c2ccccc2)C1` the IC50 (Thromboxane A2 receptor) was over 25 µM, the IC50 [5] was over 10 µM and the inhibition [1] was “Active”. The inhibition [2] was “Active” and the IC50 [3] was over 25 µM.
Work on `O=C(O)Cn1c2c(c3cc(F)ccc31)CN(C(=O)c1cccc(Cl)c1)CC2` yielded an IC50 [4] of 0.04 µM, an IC50 (Thromboxane A2 receptor) of over 25 µM and an IC50 [5] of over 10 µM. The inhibition [1] was “inactive”, the IC50 [3] was over 25 µM and the IC50 [6] was 0.06 µM. For the same molecule, the IC50 [7] was over 10 µM and the Ratio IC50 (Homo sapiens) was over 1100.

From ChEMBL document CHEMBL2385063, “Identification of 2-(2-(1-naphthoyl)-8-fluoro-3,4-dihydro-1H-pyrido[4,3-b]indol-5(2H)-yl)acetic acid (setipiprant/ACT-129968), a potent, selective, and orally bioavailable chemoattractant receptor-homologous molecule expressed on Th2 cells (CRTH2) antagonist” (J Med Chem, 2013)
